Measurements gathered from unrelated publications.
Compare with care: the assays were run in different laboratories.
Target: Serine/threonine-protein kinase 10 (STK10, Homo sapiens, UniProt O94804)

Compound | test | conditions | remaining binding
CN(C)c1ncc(F)c(-c2cnn3ncccc23)n1 | binding | 1 µM | 42%
CN(C)C(=O)Cn1cc(-c2nc([C@@](C)(c3ccc(-c4cnc(N)nc4)cc3)C3CC3)no2)cn1 | cell-free assay, competition with immobilised ligand | 1 µM | 89%
C[C@H]1CCN(c2nccc(-c3cnn4ncccc34)n2)C1 | binding | 1 µM | 100%
O=C(NCCCN1CCOCC1)c1ccc(Nc2nccc(-c3cc4ccccc4s3)n2)cc1 | binding, competition with immobilised ligand | 1 µM | 94%
CCCOc1ccc([C@H]2[C@H](C(=O)O)[C@@H](c3ccc4c(c3)OCO4)CN2CC(=O)Nc2c(CC)cccc2CC)cc1 | cell-free assay, competition with immobilised ligand | 1 µM | 97%
N[C@H]1CCN(c2nccc(-c3cnn4ncccc34)n2)C1 | binding | 1 µM | 98%
FC(F)(F)Oc1cccc(-c2cnc3ccc(-c4ccncc4)nn23)c1 | binding, competition with immobilised ligand | 5 µM | 0.3%
Cn1cc(Cl)c2c(Oc3c(F)cc(Nc4cc(Cl)nc(N)n4)cc3F)ccnc21 | cell-free assay, competition with immobilised ligand | 0.1 µM | 100%
O=C(c1ccc(Nc2ncc(Cl)c(-c3ccc(Cl)s3)n2)cc1)N1CCC(N2CCCC2)CC1 | binding, competition with immobilised ligand | 1 µM | 28%
O=C(Nc1c[nH]nc1C(=O)NC1CCNCC1)c1cc(F)cc(F)c1 | binding, competition with immobilised ligand | 1 µM | 100%
COc1cnc(Nc2cccc(S(N)(=O)=O)c2)nc1N1CCN(c2ccccc2)C(=O)C1 | binding, competition with immobilised ligand | 1 µM | 100%
CN(C)c1nccc(-c2cnc3ncccn23)n1 | binding | 1 µM | 100%
CC(C)CC(=O)N1CCc2nc(-c3ccc(Br)cc3)nc(N(C)Cc3ccccc3)c2C1 | cell-free assay, competition with immobilised ligand | 0.1 µM | 100%
F[C@@H]1CCN(c2nccc(-c3cnn4ncccc34)n2)C1 | binding | 1 µM | 90%
O=C(O)[C@@H]1[C@@H](Cn2nnc3ccccc3c2=O)CC[C@H]1C(=O)c1ccc(OCCC2CCOCC2)cc1 | cell-free assay, competition with immobilised ligand | 1 µM | 84%
COc1cnc(Nc2cccc(S(N)(=O)=O)c2)nc1N1CCN(c2ccccc2)CC1 | binding, competition with immobilised ligand | 1 µM | 100%
CC1=C(C#N)[C@@H](c2ccc3[nH]nc(C)c3c2)C(C#N)=C(c2ccc(Cl)cc2)N1 | cell-free assay, competition with immobilised ligand | 1 µM | 100%
CN(CCCC(F)(F)F)c1nccc(-c2cnn3ncccc23)n1 | binding | 1 µM | 100%
O=C(c1ccc(Nc2nccc(-c3cc4ccccc4s3)n2)cc1)N1CCC(N2CCCC2)CC1 | binding, competition with immobilised ligand | 1 µM | 58%
Nc1ncc2c(n1)-c1c([nH]c3ccc(C#CC4CC4)cc13)CCCC2 | binding, competition with immobilised ligand | 1 µM | 99%
